Measurements reported in ChEMBL document CHEMBL5634116, “Strategies for developing retinoic acid receptor alpha-selective antagonists as novel agents for male contraception” (Eur J Med Chem, 2023).
pEC50, pIC50: −log10 of the molar value.

What was measured:
[1] = biological target: T1, Retinoic acid receptor gamma (Homo sapiens, UniProt P13631); experiment: Antagonist activity at recombinant human RAR-gamma expressed in mammalian cells in presence of ATRA by luciferase reporter gene based transactivation assay; format: cell-based
T1 sequence (P13631 whole entry): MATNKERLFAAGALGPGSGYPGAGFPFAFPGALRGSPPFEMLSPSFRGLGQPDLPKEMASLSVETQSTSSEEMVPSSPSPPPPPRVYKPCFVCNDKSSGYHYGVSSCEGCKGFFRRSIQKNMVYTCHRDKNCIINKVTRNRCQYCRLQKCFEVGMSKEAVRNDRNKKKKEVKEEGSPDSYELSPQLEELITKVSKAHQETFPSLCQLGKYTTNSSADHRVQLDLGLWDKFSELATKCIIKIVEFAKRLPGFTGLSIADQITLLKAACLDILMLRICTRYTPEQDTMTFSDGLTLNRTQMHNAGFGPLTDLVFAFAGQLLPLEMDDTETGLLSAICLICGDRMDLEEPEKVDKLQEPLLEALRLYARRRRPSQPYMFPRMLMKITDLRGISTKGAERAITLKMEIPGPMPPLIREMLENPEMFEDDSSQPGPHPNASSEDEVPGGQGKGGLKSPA
In short: (§1)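 Compounds 8-point dose response in triplicate, DMSO final 0.4%; overnight at 37 °C, 5% CO2; luminescence after 30 min detection reagent. IC50 by four-parameter logistic fit; agonist-free wells set background.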

[2] = biological target: T2, Retinoic acid receptor beta (Homo sapiens, UniProt P10826); experiment: Antagonist activity at recombinant human RAR-beta expressed in mammalian cells in presence of ATRA by luciferase reporter gene based transactivation assay; format: cell-based
T2 sequence (P10826 whole entry): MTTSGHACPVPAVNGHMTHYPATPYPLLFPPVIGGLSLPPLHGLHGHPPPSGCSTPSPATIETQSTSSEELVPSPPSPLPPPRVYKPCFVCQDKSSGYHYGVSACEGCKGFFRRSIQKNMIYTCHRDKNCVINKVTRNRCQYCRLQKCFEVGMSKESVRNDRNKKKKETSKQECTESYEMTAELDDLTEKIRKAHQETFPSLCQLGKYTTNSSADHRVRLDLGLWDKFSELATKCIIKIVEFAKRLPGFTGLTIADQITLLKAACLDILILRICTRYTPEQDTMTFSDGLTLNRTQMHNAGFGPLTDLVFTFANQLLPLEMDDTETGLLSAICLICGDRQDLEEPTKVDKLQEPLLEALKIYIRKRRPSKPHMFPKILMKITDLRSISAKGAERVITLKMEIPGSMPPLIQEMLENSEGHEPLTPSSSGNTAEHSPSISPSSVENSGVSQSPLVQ

[3] = biological target: T3, Retinoic acid receptor alpha (Homo sapiens, UniProt P10276); experiment: Antagonist activity at recombinant human RAR-alpha expressed in mammalian cells in presence of 9-cis-RA by luciferase reporter gene based transactivation assay; format: cell-based; in short: as §1
T3 sequence (P10276 whole entry): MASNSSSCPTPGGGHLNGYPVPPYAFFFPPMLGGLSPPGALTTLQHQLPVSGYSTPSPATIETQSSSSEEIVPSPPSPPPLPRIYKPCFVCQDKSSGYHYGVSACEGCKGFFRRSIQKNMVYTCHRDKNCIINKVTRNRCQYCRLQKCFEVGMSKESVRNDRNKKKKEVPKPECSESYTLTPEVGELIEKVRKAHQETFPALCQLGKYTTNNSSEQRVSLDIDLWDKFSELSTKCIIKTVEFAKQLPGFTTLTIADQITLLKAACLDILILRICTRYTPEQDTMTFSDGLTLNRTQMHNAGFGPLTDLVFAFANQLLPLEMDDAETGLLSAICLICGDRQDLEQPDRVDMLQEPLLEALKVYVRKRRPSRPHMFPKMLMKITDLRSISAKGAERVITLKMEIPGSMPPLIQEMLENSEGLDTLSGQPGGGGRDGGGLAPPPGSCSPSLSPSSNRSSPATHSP

[4] = biological target: T4, Retinoic acid receptor beta (Homo sapiens) (UniProt P10826); experiment: Agonist activity at recombinant human RAR-beta expressed in mammalian cells by luciferase reporter gene based transactivation assay relative to control; format: cell-based
T4 sequence (whole entry): T2 sequence (P10826 whole entry)
In short: (§2)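 Transactivation in proprietary reporter cells expressing recombinant human RAR subtype with RARE-linked beetle luciferase. Compounds in DMSO (final 0.4%), 8-point dose response in triplicate; cells added, incubated overnight at 37 °C, 5% CO2, then luciferase reagent 30 min r.t., luminescence read.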

[5] = biological target: T5, Retinoic acid receptor alpha (Homo sapiens) (UniProt P10276); experiment: Agonist activity at recombinant human RAR-alpha expressed in mammalian cells by luciferase reporter gene based transactivation assay relative to control; format: cell-based; in short: as §2
T5 sequence (whole entry): T3 sequence (P10276 whole entry)

[6] = biological target: T6, Retinoic acid receptor gamma (Homo sapiens) (UniProt P13631); experiment: Agonist activity at recombinant human RAR-gamma expressed in mammalian cells by luciferase reporter gene based transactivation assay relative to control; format: cell-based; in short: as §2
T6 sequence (whole entry): T1 sequence (P13631 whole entry)

[7] = biological target: T1, Retinoic acid receptor gamma; experiment: Agonist activity at recombinant human RAR-gamma expressed in mammalian cells by luciferase reporter gene based transactivation assay; format: cell-based
In short: (§3)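 Human RAR-subtype luciferase reporter cells (RARE-driven). Compounds in DMSO (final 0.4%) tested as 8-point dose response in triplicate. Incubated overnight at 37 °C in 5% CO2, then detection reagent 30 min at r.t. and luminescence measured. EC50 by four-parameter logistic fit, mean ± SEM from geometric mean of log EC50 across independent experiments.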

[8] = biological target: T2, Retinoic acid receptor beta; experiment: Agonist activity at recombinant human RAR-beta expressed in mammalian cells by luciferase reporter gene based transactivation assay; format: cell-based; in short: as §3
[9] = biological target: T3, Retinoic acid receptor alpha

Structure (SMILES)	pIC50 [1]	pIC50 [2]	pIC50 [3]	other results
Cc1ccc(C2=CCC(C)(C)c3ccc(C(=O)NCc4ccc(C(=O)O)cc4)cc32)cc1	< 5.48	< 5.48	< 5.48	–
CC1(C)CC=C(c2ccc(CN3CCOCC3)cc2)c2cc(C(=O)Nc3ccc(C(=O)O)cc3)ccc21	< 5.48	6.76	6.28	Emax [4]: 0%; Emax [5]: 0%; Emax [6]: 0%
CC1(C)CC=C(c2ccc(N3CCOCC3)cc2)c2cc(NC(=O)c3ccc(C(=O)O)cc3)ccc21	< 5.48	6.14	< 5.48	–
CC1(C)CC=C(c2ccccc2)c2cc(C(=O)NCc3ccc(C(=O)O)cc3)ccc21	< 5.48	< 5.48	< 5.48	–
CC1(C)CC=C(c2ccc(N3CCOCC3)cc2)c2cc(NC(=O)Nc3ccc(C(=O)O)cc3)ccc21	< 5.48	< 5.48	< 5.48	–
CC1(C)CC=C(c2ccc(N3CCOCC3)cc2)c2cc(NC(=O)c3ccc(C(=O)O)c([N+](=O)[O-])c3)ccc21	< 5.48	< 5.48	< 5.48	–
Cc1ccc(C2=CCC(C)(C)c3ccc(C(=O)Nc4ccc(C(=O)O)cc4)cc32)cc1	5.59	< 5.48	7.54	pEC50 [7]: < 5.48; Emax ([4]; filed as agonist): 46%; Emax [5]: 9%; pEC50 [8]: 7.26; Emax [6]: 15%
Cc1ccc(C2=CCC(C)(C)c3ccc(NC(=O)Nc4ccc(C(=O)O)cc4)cc32)cc1	< 5.48	6.08	< 5.48	–
Cc1ccc(C2=CC(C)(C)Oc3ccc(NS(=O)(=O)c4ccc(C(=O)O)cc4)cc32)cc1	< 5.48	< 5.48	< 5.48	–
Cc1ccc(C2=CC(C)(C)Oc3ccc(S(=O)(=O)Nc4ccc(C(=O)O)cc4)cc32)cc1	< 5.48	< 5.48	< 5.48	–
CC1(C)CC=C(c2ccccc2)c2cc(C(=O)Nc3ccc(C(=O)O)cc3)ccc21	< 5.48	< 5.48	6.85	pEC50 [7]: 6.25; Emax ([4]; filed as agonist): 150%; Emax [5]: 4%; pEC50 [8]: 7.60; Emax ([6]; filed as agonist): 47%
CC1(C)CC=C(c2ccc(N3CCOCC3)cc2)c2cc(C(=O)Nc3ccc(C(=O)O)cc3)ccc21	5.82	< 5.48	5.96	–
CC1(C)CC=C(c2ccc(CN3CCOCC3)cc2)c2cc(NC(=O)c3ccc(C(=O)O)cc3)ccc21	< 5.48	< 5.48	5.82	–
Cc1ccc(C2=CC(C)(C)Oc3c(Br)cc(S(=O)(=O)Nc4cc(F)c(C(=O)O)c(F)c4)cc32)cc1	< 5.48	< 5.48	< 5.48	–
Cc1ccc(C2=CCC(C)(C)c3ccc(N4CCc5cc(C(=O)O)ccc5C4)cc32)cc1	< 5.48	6.46	< 5.48	–

The next lines start with results.

pIC50 [1]	pIC50 [2]	pIC50 [3]	Structure (SMILES)	other results
6.89	7.68	< 5.48	Cc1ccc(C2=CCC(C)(C)c3ccc(-c4ccc5cc(C(=O)O)ccc5n4)cc32)cc1	–
< 5.48	< 5.48	< 5.48	CC1(C)CC=C(c2ccccc2)c2cc(NC(=O)Nc3ccc(C(=O)O)cc3)ccc21	–
< 5.48	< 5.48	< 5.48	Cc1ccc(C2=CC(C)(C)Oc3ccc(S(=O)(=O)Nc4cc(F)c(C(=O)O)c(F)c4)cc32)cc1	–
5.57	6.59	6.57	CC1(C)CC=C(c2cnc3ccccc3c2)c2cc(C(=O)Nc3ccc(C(=O)O)cc3)ccc21	–
< 5.48	< 5.48	< 5.48	Cc1ccc(C2=CC(C)(C)Oc3c(Br)cc(S(=O)(=O)Nc4ccc(C(=O)O)cc4)cc32)cc1	–
< 5.48	< 5.48	6.36	CC1(C)CC=C(c2cccs2)c2cc(C(=O)Nc3ccc(C(=O)O)cc3)ccc21	Emax ([4]; filed as agonist): 167%; Emax [5]: 3%; pEC50 [8]: 7.82
< 5.48	< 5.48	< 5.48	CC1(C)CC=C(c2ccc(C(=O)N3CCOCC3)cc2)c2cc(NC(=O)c3ccc(C(=O)O)cc3)ccc21	–
< 5.48	< 5.48	< 5.48	Cc1ccc(C2=CCC(C)(C)c3ccc(C(=O)N4CCc5cc(C(=O)O)ccc5C4)cc32)cc1	–
< 5.48	< 5.48	6.37	Cc1ccc(C2=CCC(C)(C)c3ccc(C(=O)Nc4cc(F)c(C(=O)O)c(F)c4)cc32)cc1	–
8.12	–	8.03	CC1(C)CC=C(c2ccccc2)c2cc(/C=C/c3ccc(C(=O)O)cc3)ccc21	pEC50 [7]: 6.92; pIC50 [9]: ~8.00; Emax [6]: 26%
